SENP7 block: SENP7 protease inhibitors, primary screen, biochemical, luminescence, uHTS; Sentrin-specific protease 7 (Homo sapiens), Q9BQF6; recombinant SENP7, Z-RLRGG-aminoluciferin luminescence, 40 min; inhibition, % at 5 µM; 330,000 compounds, 1.5% hits; AID 434973, 2010;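 active = inhibition above about 50% at the single test dose, limit read from the data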
SENP8 block-1: human SENP8 protease inhibitors, primary screen, biochemical, fluorescence, Nedd8 protein substrate, uHTS; 360,000 compounds, 0.64% hits; recombinant SENP8; inhibition, % at 20 µM; AID 602440, 2012; in the data active = inhibition mostly above about 40%, no sharp cut-off; inactive = mostly below about 27%
Target sequence (Q96LD8 whole entry, looked up): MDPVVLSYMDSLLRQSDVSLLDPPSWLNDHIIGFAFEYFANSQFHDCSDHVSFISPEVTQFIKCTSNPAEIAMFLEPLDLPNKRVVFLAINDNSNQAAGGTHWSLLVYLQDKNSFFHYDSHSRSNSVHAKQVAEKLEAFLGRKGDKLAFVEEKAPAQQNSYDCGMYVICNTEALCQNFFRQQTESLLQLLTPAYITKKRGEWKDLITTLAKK
SENP1 inh: human SENP1 catalytic domain inhibitors, primary screen, biochemical, FRET, uHTS | recombinant SENP1 catalytic domain, CyPet-SUMO1-YPet FRET cleavage | inhibition, % at 10 µM | 360,000 compounds, 0.21% hits;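 active = inhibition at least 30% at 10 µM, raw YFP signal under a set limit, fluorescence ratio 0.5 to 1.5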
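Test system: human SENP1 catalytic domain; medium: Tris pH 8 buffer plus EDTA, NaCl, BME, BSA, NP40, catalase; incubation: 50 min reaction at room temperature; technique: FRET, CFP and YFP emission; controls: no-enzyme low control and enzyme-plus-DMSO high control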
SENP8 block-2: SENP8 protease inhibitors, primary screen, biochemical, luminescence; inhibition, % at 10 µM; purified SENP8, Z-RLRGG-aminoluciferin cleavage; 330,000 compounds, 1.2% hits; Sentrin-specific protease 8 (Homo sapiens), Q96LD8; AID 2540, 2010; in the data active = inhibition above about 50%
Platelet DG rel: inhibitors of platelet dense granule secretion, primary screen, cell-based, MLPCN, human platelets; human platelet-rich plasma, SFLLRN dense granule ATP release, luminescence; inhibition, %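 (compounds screened at 7.5 µM in platelet-rich plasma)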; 300,000 compounds, 0.22% hits; AID 1663, 2009;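 active = mean replicate score, as percent of positive control, at or above 50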
SENP6 inh: SENP6 protease inhibitors, primary screen, biochemical, luminescence, uHTS; Sentrin-specific protease 6 (Homo sapiens), Q9GZR1; Recombinant SENP6 catalytic domain, aminoluciferin luminescence; inhibition, % at 10 µM; 330,000 compounds, 1.8% hits;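 active = inhibition above about 50% at the single tested dose, limit read from the data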
SENP8 confirm: SENP8 protease inhibitors, retest, confirmation, biochemical, luminescence, single concentration. shares compounds with SENP7 block. Recombinant SENP8, Z-RLRGG-aminoluciferin luminescence, 60 min. inhibition, % at 12.5 µM. 6,200 compounds, 40% hits;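 active = mean inhibition across replicates above about 50%, limit read from the data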
SENP6 confirm: SENP6 protease inhibitors, confirmation, biochemical, luminescence, single concentration; shares compounds with SENP7 block; recombinant SENP6, Z-RLRGG-aminoluciferin luminescence; inhibition, % at 12.5 µM; 6,200 compounds, 58% hits; AID 488915, 2010
SENP7 conf: SENP7 protease inhibitors, retest, confirmation, biochemical, luminescence, single concentration; shares compounds with SENP7 block; 6,200 compounds, 69% hits; inhibition, % at 12.5 µM; AID 488917, 2010; recombinant SENP7, Z-RLRGG-aminoluciferin luminescence, 40 min
Casp3 SENP sel: caspase-3 protease inhibitors, confirmation, selectivity assay for SENP inhibitor project, biochemical, single concentration; purified caspase-3, Z-DEVD-aminoluciferin luminescence, 60 min; 6,200 compounds, 60% hits; inhibition, % at 12.5 µM; shares compounds with SENP7 block; AID 488918, 2010;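 active = mean inhibition above about 50%, limit read from the data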
Target sequence (P42574 28-227 limits assumed): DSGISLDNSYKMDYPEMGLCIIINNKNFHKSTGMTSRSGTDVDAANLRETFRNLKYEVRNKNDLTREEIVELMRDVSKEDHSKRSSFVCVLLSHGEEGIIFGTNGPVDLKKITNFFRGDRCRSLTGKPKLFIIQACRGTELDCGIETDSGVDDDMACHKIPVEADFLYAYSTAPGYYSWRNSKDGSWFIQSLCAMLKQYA
SENP luc ctr: luminescence interference (SENP counter-screen) | shares compounds with SENP7 block | Pre-incubated SENP8/Z-RLRGG-aminoluciferin, luciferase luminescence interference | inhibition, % at 12.5 µM | 6,200 compounds, 39% hits;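 active = mean inhibition above about 50% when retested at one dose, limit read from the data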
Numbers stand for hits; n = inactive; x = no result shown. Rows were chosen to be rich in hits. Some 2.6% of all compounds tested hit in one or more screens of this group.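 Rule for the calls, unless noted: active = mean inhibition above about 50% in the one-dose retest (limit read from the data); inactive = the rest.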

SMILES | SENP7 block | SENP8 block-1 | SENP1 inh | SENP8 block-2 | Platelet DG rel | SENP6 inh | SENP8 confirm | SENP6 confirm | SENP7 conf | Casp3 SENP sel | SENP luc ctr
O=C(OCCOc1ccccc1)c1cc(S(=O)(=O)N2CCOCC2)c(Cl)cc1Cl | x | n | n | x | x | x | x | x | x | x | x
O=C(O)c1cc2nc3c(c(C(F)(F)F)n2n1)CCc1ccccc1-3 | n | n | n | n | n | 72 | n | n | n | n | n
Cc1csc(SCC(=O)Nc2ccccc2[N+](=O)[O-])n1 | n | n | n | n | n | n | x | x | x | x | x
Cc1cccc(N=Nc2cnc(N)s2)c1 | n | n | n | n | n | 55 | 52 | n | 70 | n | n
Cc1ccc(OCc2ccc(C(=O)N3CCOCC3)cc2)cc1C | 89.9 | n | n | 74.9 | n | 83.2 | n | 73.7 | 94.4 | 83.8 | 80.2
O=C(/C=C/c1ccccc1)Nc1cccnc1Cl | n | n | n | 66 | n | 74 | 69 | 60 | 90 | 84 | 73
O=C1CC(/C=C/c2ccc(Cl)cc2)=Nc2ccccc2N1 | n | n | n | n | n | n | x | x | x | x | x
Brc1ccc(-c2nnc(-c3ccc4c(c3)OCO4)o2)o1 | 61.2 | n | n | n | n | n | n | n | n | n | n
COc1ccc(/C=N/Nc2nc3ccccc3o2)cc1O | 72.6 | n | n | 63.5 | n | n | 84.4 | 84.0 | 96.9 | 82.1 | 82.2
CN(C)c1ccnc2sc3c(SCc4ccc(Cl)cc4)ncnc3c12 | 57.7 | n | n | n | n | n | n | n | n | n | n
Cn1c2ccccc2c(=O)c2cc(C#CC3(O)CCCCC3)ccc21 | 97 | n | n | 92 | n | 96 | n | 57 | n | 62 | 78
CC1=CC(=C2C(=O)c3ccccc3C2=O)C=C(C)N1Cc1ccco1 | n | n | 37 | n | n | n | x | x | x | x | x
COc1cc(OC)cc(C(=O)Nc2ccc3nc4n(c(=O)c3c2)CCCC4)c1 | 86.3 | n | n | 76.6 | n | 87.2 | 57.8 | 82.5 | 96.4 | 91.6 | 80.3
CN(C)c1ccc(N=Nc2ccccc2Br)cc1 | 99 | n | n | 93 | n | 96 | 87 | 94 | 91 | 90 | 57
CCOC(=O)C(/C(N)=N/C(=O)Nc1ccccc1)=C(\C)O | n | n | n | n | n | 64 | n | 57 | 88 | 80 | n
CC1OC(Nc2ccc(N=Nc3ccccc3)cc2)C(O)C(O)C1O (stereo not drawn) | n | n | n | n | n | n | x | x | x | x | x
Cc1ccc(C(=O)Nc2ccc(C(=O)N3CCCCC3)cc2)o1 | 78 | n | n | n | n | 66 | 58 | 60 | 89 | 89 | 68
COc1cccc(C(=O)Nc2sc3c(c2C(=O)O)CCCC3)c1 | n | n | n | 84 | n | 89 | n | 74 | 68 | 79 | n

Source: PubChem BioAssay (several laboratories)
